In brackets after ≈: the same amount, converted by molar mass.
Tests used:
[1] = tested on: Staphylococcus haemolyticus; test: Minimum inhibitory concentration of compound against 8 strains of Staphylococcus hemolyticus; format: functional
Method in brief: (§1)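 Agar dilution on Iso-Sensitest agar against clinical coagulase-negative staphylococcal isolates, including methicillin-resistant strains. Final inoculum about 10⁴ cfu/mL.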

[2] = tested on: Staphylococcus sp.; test: Minimum inhibitory concentration of compound against 16 different strains of staphylococcus species; format: functional; method in brief: as §1
[3] = tested on: Staphylococcus epidermidis; test: 50 percent Minimum inhibitory concentration of compound against 12 strains of Staphylococcus epidermidis; format: functional; method in brief: as §1
[4] = tested on: Staphylococcus epidermidis; test: In vitro minimum inhibitory concentration against Staphylococcus epidermis ATCC 12228; format: functional
[5] = tested on: Streptococcus pneumoniae; test: In vitro minimum inhibitory concentration against Streptococcus pneumoniae UC41; format: functional
[6] = tested on: Staphylococcus sp.; test: 50 percent Minimum inhibitory concentration of compound against 16 different strains of staphylococcus species; format: functional; method in brief: as §1
[7] = tested on: Staphylococcus epidermidis; test: Minimum inhibitory concentration of compound against 12 strains of Staphylococcus epidermidis; format: functional; method in brief: as §1
[8] = tested on: Staphylococcus haemolyticus; test: 50 percent Minimum inhibitory concentration of compound against 8 strains of Staphylococcus hemolyticus; format: functional; method in brief: as §1
[9] = tested on: Staphylococcus epidermidis; test: 90 percent Minimum inhibitory concentration of compound against 12 strains of Staphylococcus epidermidis; format: functional; method in brief: as §1
[10] = tested on: Streptococcus pyogenes; test: In vitro minimum inhibitory concentration against Streptococcus pyogenes C 203; format: functional
[11] = tested on: Staphylococcus haemolyticus; test: In vitro minimum inhibitory concentration against Staphylococcus hemolyticus 602 cell line; format: functional; conditions: strain 602
[12] = tested on: Staphylococcus aureus; test: In vitro minimum inhibitory concentration against Staphylococcus aureus Tour; format: functional
[13] = tested on: Enterococcus faecalis; test: In vitro minimum inhibitory concentration against Streptococcus faecalis ATCC 7080; format: functional
[14] = tested on: Staphylococcus sp.; test: 90 percent Minimum inhibitory concentration of compound against 16 different strains of staphylococcus species; format: functional; method in brief: as §1
[15] = tested on: Staphylococcus haemolyticus; test: 90 percent Minimum inhibitory concentration of compound against 8 strains of Staphylococcus hemolyticus; format: functional; method in brief: as §1
[16] = tested on: Streptococcus pyogenes; test: Subcutaneously administration into mice infected with Streptococcus pyogenes C 203; format: functional; conditions: sc
Method in brief: (§2)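 Mice (five per treatment group, five groups) infected intraperitoneally with about 10⁵ cells of Strep. pyogenes C 203, about 100× the LD50. ED50 (mg/kg) was calculated from the percentage of mice surviving at each dose on day 7.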

[17] = tested on: Streptococcus pyogenes; test: In vivo effective dose given perorally to mice infected with Streptococcus pyogenes C 203; format: functional; conditions: po; method in brief: as §2
[18] = tested on: Staphylococcus aureus; test: In vitro minimum inhibitory concentration of compound against Staphylococcus aureus Tour; format: organism-based
[19] = tested on: Ac2-L-Lys-D-Ala-D-Ala peptide; test: Association constant with Ac2-L-Lys-D-Ala-D-Ala
Method in brief: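 UV difference spectroscopy at 24 ± 2 °C in 4-cm unthermostated cells. Antibiotic was at 30 μM in 10% MeOH in sodium phosphate buffer, pH 9, and titrated with Ac2-L-Lys-D-Ala-D-Ala. ΔA was monitored at 294 nm. Ka was taken from the slope of a Scatchard plot.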

[20] = tested on: Bacteria; test: Minimum inhibitory concentration of compound against Gram negative bacteria; format: functional

| SMILES | MIC [1] | MIC [2] | MIC50 [3] | MIC [4] | MIC [5] | MIC50 [6] | MIC [7] | MIC50 [8] | MIC90 [9] | MIC [10] | MIC [11] | MIC [12] | MIC [13] | MIC90 [14] | MIC90 [15] | ED50 [16] | ED50 [17] | MIC [18] | Ka [19] | MIC [20] |
| --- | --- | --- | --- | --- | --- | --- | --- | --- | --- | --- | --- | --- | --- | --- | --- | --- | --- | --- | --- | --- |
| CC(=O)N[C@@H]1[C@H](O[C@@H]2c3ccc(c(Cl)c3)Oc3cc4cc(c3O[C@@H]3O[C@@H](CO)[C@@H](O)[C@H](O)[C@@H]3NC(=O)CCCCCCC(C)C)Oc3ccc(cc3Cl)C[C@H]3NC(=O)[C@H](N)c5ccc(O)c(c5)Oc5cc(O)cc(c5)[C@H](NC3=O)C(=O)N[C@H]4C(=O)N[C@H]3C(=O)N[C@@H]2C(=O)N[C@H](C(=O)NCCCN(C)C)c2cc(O)cc(O[C@H]4O[C@H](CO)[C@@H](O)[C@@H](O)[C@@H]4O)c2-c2cc3ccc2O)O[C@@H](CO)[C@@H](O)[C@@H]1O | 1 µg/mL (≈ 0.509 µM) | 0.25 µg/mL (≈ 0.127 µM) | 0.25 µg/mL (≈ 0.127 µM) | 0.06 µg/mL (≈ 0.0306 µM) | 0.06 µg/mL (≈ 0.0306 µM) | 0.5 µg/mL (≈ 0.255 µM) | 0.125 µg/mL (≈ 0.0637 µM) | 1 µg/mL (≈ 0.509 µM) | 1 µg/mL (≈ 0.509 µM) | 0.06 µg/mL (≈ 0.0306 µM) | 0.12 µg/mL (≈ 0.0611 µM) | 0.12 µg/mL (≈ 0.0611 µM) | 0.12 µg/mL (≈ 0.0611 µM) | 1 µg/mL (≈ 0.509 µM) | 2 µg/mL (≈ 1.02 µM) | 0.05 mg/kg | 70.7 mg/kg | – | – | – |
| CCCCC/C=C/CCC(=O)N[C@@H]1[C@H](Oc2c3cc4cc2Oc2ccc(cc2Cl)[C@@H](O[C@@H]2O[C@@H](CO)[C@@H](O)[C@H](O)[C@@H]2NC(C)=O)[C@@H]2NC(=O)[C@H](NC(=O)[C@@H]4NC(=O)[C@H]4NC(=O)[C@@H](Cc5ccc(c(Cl)c5)O3)NC(=O)[C@H](N)c3ccc(O)c(c3)Oc3cc(O)cc4c3)c3ccc(O)c(c3)-c3c(O[C@H]4O[C@H](CO)[C@@H](O)[C@@H](O)[C@@H]4O)cc(O)cc3[C@@H](C(=O)O)NC2=O)O[C@@H](CO)[C@@H](O)[C@@H]1O | 2 µg/mL (≈ 1.07 µM) | 0.25 µg/mL (≈ 0.133 µM) | 0.5 µg/mL (≈ 0.266 µM) | 0.25 µg/mL (≈ 0.133 µM) | 0.06 µg/mL (≈ 0.032 µM) | 1 µg/mL (≈ 0.533 µM) | 0.25 µg/mL (≈ 0.133 µM) | 16 µg/mL (≈ 8.52 µM) | 2 µg/mL (≈ 1.07 µM) | 0.06 µg/mL (≈ 0.032 µM) | 4 µg/mL (≈ 2.13 µM) | 0.12 µg/mL (≈ 0.0639 µM) | 0.12 µg/mL (≈ 0.0639 µM) | 4 µg/mL (≈ 2.13 µM) | 32 µg/mL (≈ 17 µM) | 0.12 mg/kg | 170 mg/kg | – | – | – |
| CC(=O)N[C@@H]1[C@H](O[C@@H]2c3ccc(c(Cl)c3)Oc3cc4cc(c3O[C@@H]3O[C@@H](CO)[C@@H](O)[C@H](O)[C@@H]3NC(=O)CCCCCCC(C)C)Oc3ccc(cc3Cl)C[C@H]3NC(=O)[C@H](N)c5ccc(O)c(c5)Oc5cc(O)cc(c5)[C@H](NC3=O)C(=O)N[C@H]4C(=O)N[C@H]3C(=O)N[C@@H]2C(=O)N[C@H](C(=O)NC2CCN(Cc4ccccc4)CC2)c2cc(O)cc(O[C@H]4O[C@H](CO)[C@@H](O)[C@@H](O)[C@@H]4O)c2-c2cc3ccc2O)O[C@@H](CO)[C@@H](O)[C@@H]1O | – | – | – | 0.12 µg/mL (≈ 0.0585 µM) | 0.06 µg/mL (≈ 0.0292 µM) | – | – | – | – | 0.06 µg/mL (≈ 0.0292 µM) | 4 µg/mL (≈ 1.95 µM) | – | 0.12 µg/mL (≈ 0.0585 µM) | – | – | 0.08 mg/kg | > 300 mg/kg | 0.12 µg/mL (≈ 0.0585 µM) | – | – |
| CC(=O)N[C@@H]1[C@H](O[C@@H]2c3ccc(c(Cl)c3)Oc3cc4cc(c3O)Oc3ccc(cc3Cl)C[C@H]3NC(=O)[C@H](N)c5ccc(O)c(c5)Oc5cc(O)cc(c5)[C@H](NC3=O)C(=O)N[C@H]4C(=O)N[C@H]3C(=O)N[C@@H]2C(=O)N[C@H](C(=O)N2CCSCC2)c2cc(O)cc(O[C@H]4O[C@H](CO)[C@@H](O)[C@@H](O)[C@@H]4O)c2-c2cc3ccc2O)O[C@@H](CO)[C@@H](O)[C@@H]1O | – | – | – | 0.12 µg/mL (≈ 0.0728 µM) | 0.5 µg/mL (≈ 0.303 µM) | – | – | – | – | 0.5 µg/mL (≈ 0.303 µM) | – | 0.5 µg/mL (≈ 0.303 µM) | 2 µg/mL (≈ 1.21 µM) | – | – | 1.6 mg/kg | – | – | 120000 M⁻¹ | > 128 µg/mL |

Source: ChEMBL document CHEMBL1124366, “Synthesis and biological properties of N63-carboxamides of teicoplanin antibiotics. Structure-activity relationships” (J Med Chem, 1989)
